The structures appear in SMILES notation.

A short description of this data set: Toxicity liver stage against HepG2, at 10uM. The arrangement: test concentration 10 uM, cell line HepG2-A16-CD81EGFP. Type of data set: cell-based. The following applies: human, HepG2-A16-CD81EGFP cells; read-out: INHIBITION
A digest of the protocol:
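Uninfected HepG2-A16-CD81EGFP cells, 3 × 10^3 per well, 1536-well, plated on prespotted compound at 10 μM final, parasite-free screening media added to match infected plates; puromycin 10 μM positive, DMSO 0.5% negative; run in parallel with 48 h PbLuc assay at 37 °C, 5% CO2; viability by CellTiter-Glo luminescence, normalized to controls.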
For the compound `COc1ccc(C)cc1CN1CCN(Cc2nccn2C)CC1`, the cytotoxicity at 10 µM amounted to 5.5%.
As to `CCN(CC)CC1CCN(C(=O)CCn2cccn2)CC1`, the cytotoxicity at 10 µM was -13.3%.
Next, `c1cnn(CCC2CCN(Cc3ccc4[nH]ccc4c3)CC2)c1`: -7.57%; `CC(C)(C)N1CC(c2ncc(-c3ccc4c(c3)OCCO4)[nH]2)CC1=O` (stereo unspecified): 6.19%.
With `CNC(=O)C(C)NC(=O)c1cc(COc2ccc(OC)cc2Cl)[nH]n1` (stereo unspecified) the figure was 5.27%; with `COCCNC(=O)CN1CCN(c2nc(C)cs2)C(C)C1` (stereo unspecified), -4.03%; with `COC(=O)NCCC(=O)NC(c1ccc(Cl)cc1)C(F)(F)F` (stereo unspecified), 7.51%.
For `CCCn1ncc(C(=O)N2CCN(C3CCSCC3)CC2)c1C`, the cytotoxicity at 10 µM is -148%.
Regarding `Cc1cc(N2CCN(C(=O)CCc3scnc3C)CC2)cc(C)n1`, the cytotoxicity at 10 µM was -48.4%.
Next, `CN(CCCc1cnn(C)c1)C(=O)Nc1cccc2[nH]ncc12`: -1.89%; `Cc1csc(CCCNC(C)CC(=O)Nc2ccc(F)cc2)n1` (stereo unspecified): 1.52%; `Cc1nn(C)c2nc(N3CCN(Cc4nccn4C)CC3)sc12`: -4.66%.
With `CC(C(=O)NC1CC1)S(=O)(=O)Cc1nc(Cc2ccccc2)no1` (stereo unspecified) the figure was 5.42%; with `CC(C)Oc1ccc2c(NC(=O)[C@H](C)O)nn(CC(F)(F)F)c2c1`, -4.87%; with `O=C(CCN1CCCCO1)N1CC[C@H](O)[C@@H](O)C1`, -1.77%.
With `FC1(F)CCN(Cc2ccncc2)CC12CCN(c1cnccn1)C2` (stereo unspecified) the figure was 3.19%; with `NC1CCc2c(ccc(=O)n2Cc2ccncc2)C1` (stereo unspecified), -4.16%; with `COCCc1noc(CNC2CCSC2)n1` (stereo unspecified), -15%.
In the case of `Cc1ccc(C2CC(=O)NCc3nc(N)sc32)cc1C` (stereo unspecified), the cytotoxicity at 10 µM is -8.47%.
Next, `CC(=O)N1CC(C)CN(C(=O)c2cnccn2)c2ccccc21` (stereo unspecified): 3.82%; `CCc1nc2c(c(C)c(C)n2Cc2cccnc2)c(N)c1C`: 6.7%; `O=C(CCc1ccccc1)NCC(O)c1c(F)cccc1F` (stereo unspecified): -0.558%.
`Cc1cc(O)c(OCC(=O)/N=c2\[nH]c(C)cs2)cn1`: the cytotoxicity at 10 µM turned out to be 6.36%.
Next, `NC(=O)COc1cccc(C(=O)NCc2ccc(Cl)s2)c1`: -0.935%; `NC1CCC(Nc2nccc(CCC(F)(F)F)n2)CC1` (stereo unspecified): -15%; `Cc1nc(CN2CCC(C(=O)O)(n3ccc(C(C)C)n3)CC2)co1`: -125%.
As to `Cc1cc(C)c(C(=O)N2CCCC(C(=O)CCc3ccccc3)C2)cn1` (stereo unspecified), the cytotoxicity at 10 µM is -7.12%.
Next, `CNC(=O)CN1CCC(NC(=O)N(C)Cc2cc(C)on2)CC1`: -0.626%; `OC1CN(Cc2cccc(N3CCOCC3)c2)Cc2ccccc21` (stereo unspecified): -3.15%; `CNC(=O)[C@H]1C[C@@H]2CN(Cc3cccnc3OC)C[C@@H]2N1C(C)C`: 11.5%.
In the case of `CC(=O)N1CCCCC1c1ncnn1-c1ccc2nc(C)sc2c1` (stereo unspecified), the cytotoxicity at 10 µM was -12%.
Next, `COc1cc2c(cc1-c1nc3c(cnn3C(C)C3CC3)[nH]1)OCO2` (stereo unspecified): 4.82%.
On to `Cc1nccn1CCCNc1ncccc1C#N`, for which the cytotoxicity at 10 µM is -9.09%.
Next, `Cc1noc(C)c1C(=O)N1C[C@H]2CCC[C@@]2(COc2ccccn2)C1`: -5.53%; `CC(C)N1CC2(CCCN(c3ccnc4ccccc34)C2)CCC1=O` (stereo unspecified): 8.62%; `Cc1nn(-c2ccccc2Cl)c(C)c1CCC(=O)NCCS(C)(=O)=O`: 2.78%.
Next, `Cc1cc(C)n(CC(=O)N2CCC(c3nc(C)no3)CC2)n1`: 1.2%; `c1cc2nccc(CC3CCCN(C4CCOCC4)CC3)c2cn1` (stereo unspecified): -8.24%; `CCc1ccccc1Nc1noc2c1CN(C(=O)CNC(C)=O)CC2`: -20.1%.
With `Cc1cccc(N(CC(=O)N2CCCCC2)Cc2nc(=O)[nH][nH]2)c1` the figure was -2.85%; with `O=C(N1CCC(OCc2ccccn2)CC1)C1(c2ccc(F)cc2)CC1`, 0.178%; with `NC(=O)c1cccc(CC2CCN(C(=O)Cn3cnnn3)C2)c1` (stereo unspecified), 0.557%.
For `O=C(CCc1nc(-c2ccccc2)no1)N[C@H]1COC[C@@H]1N1CCCC1`, the cytotoxicity at 10 µM is -1.83%.
With `CC(=O)N1Cc2nccn2CC(CNC(=O)c2cnccn2)C1` (stereo unspecified) the figure was -144%.
Regarding `CN(CC(=O)NCc1ccccn1)C1CCCN(c2cccnn2)C1` (stereo unspecified), the cytotoxicity at 10 µM is -9.06%.
For `CCOC[C@H]1CC[C@H]2[C@H](CCN2C(=O)c2ccncc2F)O1`, the cytotoxicity at 10 µM was -6.96%.
With `COc1ccc([C@@H]2CN(Cc3ccncc3)C[C@H]2N(C)C)cc1` the figure was -2.52%; with `CCn1ccnc1CNCC(c1ccc(C)s1)N1CCOCC1` (stereo unspecified), 6.41%.
Next, `CC(=O)N1CCC(c2nccnc2-c2ccc(F)cc2)CC1`: -2.22%.
Consider `O=C(NCCCn1cccn1)C1CCC(=O)N(Cc2ccccc2F)C1` (stereo unspecified), for which the cytotoxicity at 10 µM is -3.75%.
Next, `Cn1ccnc1C(=O)N1CCCC1c1ccc(C(=O)N2CCOCC2)s1` (stereo unspecified): -155%; `O=C(Cc1ccccn1)N1C[C@H]2CCC[C@@]2(COc2ccccn2)C1`: 1.86%; `Cc1cc(C(C)NC(=O)CCn2nnc3ccccc3c2=O)c(C)o1` (stereo unspecified): 3.81%.
With `CCC1=N[C@@]2(CC[C@@H]3CN(CC4CC4)C[C@@H]32)C(=O)N1` the figure was 4.86%.
Next, `O=C(Cc1ccccc1Cl)NCCN1CCC(c2cccs2)CC1`: 6.93%; `Cn1cc(CNS(=O)(=O)c2cc(F)ccc2F)cn1`: -0.439%.
On to `CS(=O)(=O)c1ccc(CNC2CCCN(c3cccnn3)C2)cc1` (stereo unspecified), for which the cytotoxicity at 10 µM worked out at 1.3%.
Next, `CCS(=O)(=O)c1cccc(C(=O)Nc2cccc3c2C(=O)N(C)C3=O)c1`: -139%; `Cc1noc([C@]23COC[C@H]2CN(S(=O)(=O)C2CC2)C3)n1`: 8.1%; `CCc1nnsc1C(=O)N1CCCC(n2ccnc2C(C)C)C1` (stereo unspecified): -16%.
With `CC(Cn1ccnc1)NCc1ccc2nonc2c1` (stereo unspecified) the figure was 2.57%.
Next, `CN(Cc1nc(-c2cccnc2)no1)C(=O)c1c2c(nn1C)CCCC2`: 7.54%; `CCc1sc(C(=O)Nc2cnn(CC(=O)NC3CC3)c2)cc1C`: -2.17%; `CC(C)CCc1noc(CN2CCCC(CNS(N)(=O)=O)C2)n1` (stereo unspecified): 2.48%.
Turning to `Cc1oc(-c2ccsc2)nc1CN1CCCC(c2ccnn2C)C1` (stereo unspecified), the cytotoxicity at 10 µM is 10.7%.
Next, `CCc1nc(C2CCCN(C(=O)c3ccc(OC)cc3)C2)no1` (stereo unspecified): -15.6%; `Cc1ccccc1C1(C(=O)NCCN2CCCC(C)C2)CCOCC1` (stereo unspecified): -2.34%.
As to `O=C(CC1CCCCC1)NC1CCCCNC1=O` (stereo unspecified), the cytotoxicity at 10 µM was 6.82%.
Next, `Cc1ccc(N2CCC3(CCN(Cc4csc(C)n4)CC3)CC2)nn1`: 9.43%; `Cn1cc(-c2nnn3c2COC(CNCc2nccs2)C3)cn1` (stereo unspecified): -4.89%.
Next, `Cn1ccnc1CCC1CCCCN1Cc1nccn1C` (stereo unspecified): 8.13%; `CN1Cc2cc(F)ccc2N(CC(O)C(F)(F)F)CCC1=O` (stereo unspecified): 1.06%.
Next, `O=C1C[C@@H]2CC[C@H](CN1)N2C(=O)CCCc1ccc(Cl)cc1`: -7.05%.
With `CN(C)c1ccc(CCCNC(=O)NCC(O)c2cccs2)cc1` (stereo unspecified), the cytotoxicity at 10 µM was -2.59%.
In the case of `COc1c(CNCC(O)c2ccccc2)c(C(C)C)nn1C` (stereo unspecified), the cytotoxicity at 10 µM was -16.5%.
Next, `CCn1c(N)nc2cc(C(=O)N3CCN(c4nccs4)CC3)cnc21`: -17.2%; `CCn1cncc1CN1CCN(CC2(c3ccc(C)cc3)CC2)CC1`: -10.7%.
With `CC(=O)N1CCCN(Cc2csc(C)n2)c2ccccc21`, the cytotoxicity at 10 µM came to 0.00333%.
With `CC(=O)N1N=C(COc2ccc(Cl)cc2)OC1c1ccccc1` (stereo unspecified) the figure was 9.87%; with `CCCSc1ccccc1NC(=O)N1CCN(C(=O)c2ccc[nH]2)CC1`, 3.99%.
For the compound `CCn1ccc2ccnc(CC3CN(C(=O)Cn4ccnc4C)C3)c21`, the cytotoxicity at 10 µM was -5.87%.
Next, `O=C(c1ccc(Cl)cn1)N1CCC(COCc2ccccc2)C1` (stereo unspecified): 5.88%.
With `N#Cc1cccc(CN2C[C@H](NC(=O)C3CC3)[C@H]3OCCC[C@H]32)c1` the figure was -0.155%; with `Cn1ccnc1CN1CCCN(C(=O)c2ccc3[nH]nnc3c2)CC1`, -8.53%.
Consider `C[C@@H]1CN(S(=O)(=O)c2ccc(F)cc2F)C[C@]1(C)O`, for which the cytotoxicity at 10 µM is -3.36%.
As for `CCN(Cc1ccoc1)C(=O)NC1CCN(CC2CCCC2)CC1`, the cytotoxicity at 10 µM is -6.11%.
Next, `CC(C)(C)OC(=O)NCCNC(=O)c1cnc(-c2ccccc2)nc1`: 8.12%; `CCN(CC)c1ncc(S(=O)(=O)c2cccc(C)c2)c(N)n1`: -0.707%.
With `Cc1cccc(C(=O)N2CCN(S(C)(=O)=O)[C@@H]3CS(=O)(=O)C[C@@H]32)n1` the figure was 4.01%.
With `O=C(NCC1(CO)CC1)c1ccccc1Br` the figure was -0.734%; with `Cn1nnc(NCc2ccc(-c3ccc(Cl)cc3)o2)n1`, -7.15%; with `Cc1nc(CN(C)CC2CCCN(CCc3ccc(Cl)cc3)C2)no1` (stereo unspecified), 8.15%.
For the compound `CCOCCN1CCN(Cc2nnc(C3CC3)o2)CC1C` (stereo unspecified), the cytotoxicity at 10 µM turned out to be 12.9%.
Next, `c1ccc(CN2C[C@H]3CCC[C@@]3(COCC3CC3)C2)nc1`: 1.55%; `Cc1nc(C)n(CC2CN(CC(=O)Nc3ccncc3)CCO2)n1` (stereo unspecified): -0.654%.
`CC(C(=O)N1CCOCC1)N1CCN(Cc2nccn2C)CC1` (stereo unspecified): the cytotoxicity at 10 µM was -1.71%.

Values taken from ChEMBL document CHEMBL4513216, “Probing the Open Global Health Chemical Diversity Library for Multistage-Active Starting Points for Next-Generation Antimalarials” (ACS Infect Dis, 2020).
